Bioassay records as filed in PubChem BioAssay.
IDH1 mut inh: inhibitors of IDH1 R132H reductase, primary screen, biochemical, plate reader, single point; Isocitrate dehydrogenase [NADP] cytoplasmic (Homo sapiens), O75874; inhibition, % at 10 µM; AID 624101, 2012; actives 0.18% (n = 70,000); diaphorase/resazurin fluorescence, 60 min; in the data active means inhibition above about 34%; inconclusive means no clear call, values can overlap the other calls; inactive means below about 11%;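 further: 0% = DMSO and 100% = no enzyme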
Target sequence (O75874 whole entry R132H): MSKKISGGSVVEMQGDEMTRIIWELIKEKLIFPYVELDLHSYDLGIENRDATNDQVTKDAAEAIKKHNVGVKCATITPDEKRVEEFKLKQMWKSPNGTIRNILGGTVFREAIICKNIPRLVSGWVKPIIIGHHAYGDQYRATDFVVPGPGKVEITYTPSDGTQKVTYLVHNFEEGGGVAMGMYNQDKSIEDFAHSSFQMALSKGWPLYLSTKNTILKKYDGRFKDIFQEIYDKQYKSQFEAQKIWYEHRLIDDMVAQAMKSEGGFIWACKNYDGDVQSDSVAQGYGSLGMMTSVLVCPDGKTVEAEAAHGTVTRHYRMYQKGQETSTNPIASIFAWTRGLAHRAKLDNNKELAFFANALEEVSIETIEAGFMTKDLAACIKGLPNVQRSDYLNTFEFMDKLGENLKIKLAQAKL
GASC1 inh: inhibitors of GASC-1 (KDM4C) histone demethylase, primary screen, biochemical, single concentration HTS; inhibition, % at 12.5 µM; GST-KDM4C 2-372, H3K9me3 peptide, LANCE TR-FRET; actives 0.15% (n = 96,000); Lysine-specific demethylase 4C (Homo sapiens), Q9H3R0;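 active means mean replicate inhibition above about 25%, with at least 55% of replicates also reaching it, limit read from the data, passing the limit was not always enough; inconclusive means only one of those two conditions met; inactive means neither condition met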
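Material: GST-tagged GASC-1 (JMJD2C) catalytic fragment, aa 2-372. Input: enzyme final amount 10 nM. Medium: HEPES buffer, pH 7.5, plus ascorbate. Reagent: H3K9me3 peptide substrate, Fe(II), 2-oxoglutarate. Doses: single dose. Times: reaction 30 min RT, detection step 1 h RT. Measured by: LANCE TR-FRET. Evaluation: Fall in 671/618 emission ratio as inhibition.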
T cruzi growth-1: T. cruzi intracellular proliferation inhibitors, primary screen, cell-based, beta-gal Tulahuen parasites, NIH3T3 host, luminescence; AID 624255, 2012; inhibition, % at 8.34 µM; actives 5.9% (n = 77,000); T. cruzi beta-gal in NIH3T3, GalScreen luminescence, 90 h;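 active means mean inhibition above about 93%, with at least 55% of replicates each passing it, limit read from the data, passing the limit was not always enough; inconclusive means only one of those two conditions holds; inactive means neither condition holds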
Pf Dd2 inh: P. falciparum Dd2 growth inhibitors, primary screen, SYBR Green fluorescence, single dose replicates. AID 1159554, 2015. activity change, % at 10 µM. 72 h; hits give low values. actives 2.3% (n = 94,000); in the data active means activity change below about -80%; inconclusive means no clear call, values can overlap the other calls
T cruzi growth-2: T. cruzi intracellular proliferation inhibitors, confirmation, cell-based, NIH3T3 host, beta-gal parasite, luminescence, cherry-pick; T. cruzi beta-gal in NIH3T3, GalScreen luminescence, 90 h; inhibition, % at 8.35 µM; shares compounds with T cruzi growth-1; AID 651739, 2012; actives 72% (n = 5,600);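 active means mean replicate inhibition above about 95% and at least 55% of replicates individually reaching it, limit read from the data; inconclusive means only one of the two criteria is met; inactive means neither criterion is met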
T cruzi growth-3: inhibitors of intracellular T. cruzi replication, confirmation, NIH3T3 host cells, beta-gal parasites, cherry-pick, set 2; shares compounds with T cruzi growth-1; T. cruzi beta-gal in NIH3T3, GalScreen luminescence, 90 h; inhibition, % at 2.09 µM; actives 21% (n = 5,600);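 active means mean inhibition above about 95%, with at least 55% of replicates also reaching it, limit read from the data; inconclusive means meets just one of the two conditions; inactive means meets neither condition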;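 further: plate controls were neutral control median for no effect and positive control median for full effect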
3T3 cytotox: cytotoxicity in mouse NIH/3T3 fibroblasts, confirmation, cytotoxicity control for T. cruzi proliferation inhibitor project, cell-based, cherry-pick, single point. shares compounds with T cruzi growth-1. NIH/3T3 viability, CellTiter-Glo ATP luminescence, 90 h. cytotoxicity (signal decrease), % at 8.35 µM. actives 14% (n = 5,600);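 active means mean signal decrease across replicates above about 35% based on untreated-well scatter, with enough replicates individually passing, limit read from the data; inconclusive means no rule stated though some were filed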;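 further: 0% = median of neutral control wells and 100% = median of positive control wells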
3T3 cytotox 2: NIH/3T3 fibroblast cytotoxicity, confirmation, cytotoxicity control, cell-based, cherry-pick, single point, set 2. shares compounds with T cruzi growth-1. NIH/3T3 viability, CellTiter-Glo ATP luminescence, 90 h. inhibition, % at 24.9 µM. actives 56% (n = 5,600). AID 651744, 2012;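 active means mean loss of cell viability signal at or above a set limit, and enough replicates individually reaching it; inconclusive means meets only the mean limit or only the replicate share; inactive means meets neither condition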;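 further: 0% = median of neutral control wells and 100% = median of positive control wells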
Starred values were filed as active, the others as inactive; ? = inconclusive; / = no result shown; + = active, no number. In the library only some 5.8% were active in any assay of this set; here they are far more common.

SMILES | IDH1 mut inh | GASC1 inh | T cruzi growth-1 | Pf Dd2 inh | T cruzi growth-2 | T cruzi growth-3 | 3T3 cytotox | 3T3 cytotox 2
COc1ccccc1C#Cc1ccc2c(c1)O[C@@H](CN(C)Cc1ccncc1)[C@H](C)CN([C@@H](C)CO)S2(=O)=O | 0.3 | -2.2 | 120.5* | ? | 99.7* | 93.7 | 73.3* | 81.2*
C[C@@H]1CN([C@@H](C)CO)S(=O)(=O)c2ccc(C#CCN(C)C)cc2O[C@H]1CN(C)Cc1ccc2c(c1)OCO2 | 0.1 | 0.6 | 111.3* | -44.1 | 102.3* | 93.9 | 44.8* | 104.1*
C[C@@H]1CCCCO[C@H](CN(C)C(=O)CCC(F)(F)F)[C@H](C)CN([C@@H](C)CO)C(=O)c2cc(NS(=O)(=O)c3cn(C)cn3)ccc2O1 | 2.3 | -0.4 | 56.6 | 19.6 | / | / | / | /
O=C(Nc1ccc2c(c1)[C@@H]1C[C@H](CC(=O)N3CCCCC3)O[C@@H](CO)[C@@H]1O2)NC1CCCCC1 | / | -1.9 | / | -7.0 | / | / | / | /
COc1ccccc1-c1cn(CC[C@H]2CC[C@@H](NS(=O)(=O)c3ccccc3C)[C@H](CO)O2)nn1 | -0.5 | 0.6 | / | -4.7 | / | / | / | /
Cc1ccc(S(=O)(=O)Nc2ccc3c(c2)C(=O)N([C@@H](C)CO)C[C@H](C)[C@@H](CN(C)C(=O)Nc2ccc(F)cc2)OCCCC[C@@H](C)O3)cc1 | 0.6 | 0.2 | 97.9* | -81.5* | 107.2* | 84.2 | -9.6 | 22.5
CN1c2ccc(-c3ccccc3)cc2[C@@H]2[C@@H](CCN2C(=O)Cc2cccnc2)[C@@H]1CO | / | 0.0 | 106.0* | -0.3 | 108.8* | 71.0 | 2.1 | 1.4
CN(C)C(=O)C[C@H]1C[C@@H]2c3cc(NC(=O)NC4CCCC4)ccc3O[C@@H]2[C@H](CO)O1 | 0.3 | 1.6 | -0.3 | 20.4 | / | / | / | /
CCCNC(=O)C[C@H]1CC[C@H]2[C@@H](COc3ccc(NC(=O)c4ccc(Cl)cc4)cc3C(=O)N2C)O1 | / | -1.3 | 13.1 | -14.8 | / | / | / | /
CCC(=O)N1[C@@H](C#N)[C@@H](c2ccccc2-c2cccc(C)c2)[C@@H]1CO | / | -1.4 | / | -24.9 | / | / | / | /
Cc1ccc(-c2ccc([C@@H]3[C@H]4CN(S(=O)(=O)c5cccc(C)c5)CCCCN4[C@H]3CO)cc2)cc1 | / | / | ? | -3.5 | 103.8* | 83.2 | 21.1 | 45.5*
CN(C)c1ccc2c(c1)[C@@H]1C[C@@H](CC(=O)NCc3cc(F)ccc3F)O[C@@H](CO)[C@@H]1O2 | -6.7 | 8.9 | + | -87.0* | 71.9 | 27.7 | -8.6 | 8.8
C[C@@H]1CN([C@H](C)CO)S(=O)(=O)c2ccc(C3=CCCC3)cc2O[C@@H]1CN(C)Cc1ccncc1 | / | 3.9 | 74.3 | -19.1 | / | / | / | /
C[C@H](CO)N1C[C@H](C)[C@@H](CN(C)C(=O)Nc2cccc(F)c2)OCc2cn(nn2)CCCC1=O | / | 0.4 | ? | 4.7 | 108.7* | 16.8 | 30.9 | 14.9
O=C(C[C@@H]1CC[C@H](NC(=O)c2ccncc2)[C@H](CO)O1)NCC1CC1 | 0.3 | -1.1 | / | / | / | / | / | /
C[C@H]1CCCCO[C@H](CN(C)Cc2ccccc2)[C@@H](C)CN([C@@H](C)CO)C(=O)c2cc(NS(=O)(=O)c3ccc(Cl)cc3)ccc2O1 | / | -0.9 | 108.5* | 2.3 | 101.4* | 53.7 | 5.0 | 104.2*
